Data published in ChEMBL document CHEMBL1152347, “A selective account of effective paradigms and significant outcomes in the discovery of inspirational marine natural products” (J Nat Prod, 2009).
pIC50: −log10 of the molar value. In brackets after ≈: the same amount, converted by molar mass. Each block holds one molecule with its values, some of them ahead of it.

Tests used:
KB = test: Cytotoxicity against human KB cells; format: functional, cell-based
Mus musculus [1] = test: Toxicity in human HCT116 xenografted SCID mouse assessed as increase in body weight at 12.3 mg/kg/day, iv administered as bolus dose from 3 days after tumor implantation for 5 days measured after 30 days; format: organism-based; set-up: route intravenous; settings: in vivo, 720 h
Method in brief: (§1)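 SCID mice implanted with HCT-116 tumour cells, dosed iv as a bolus daily for 5 days starting 3 days after inoculation and followed to day 30. Tumour response read as %T/C against untreated controls; body weights tracked over the 30 days and compared with untreated controls.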

Mus musculus [2] = test: Toxicity in human HCT116 xenografted SCID mouse assessed as increase in body weight at 25 mg/kg/day, iv administered as bolus dose from 3 days after tumor implantation for 5 days measured after 30 days; format: organism-based; set-up: route intravenous; settings: in vivo, 720 h; method in brief: as §1
HCT-116 [3] = test: Cytotoxicity against human HCT116 xenografted in SCID mouse at 12.3 mg/kg/day, iv administered as bolus dose from 3 days after tumor implantation for 5 days measured on day 9 relative to control; format: functional; method in brief: as §1
MDA-MB-435 = test: Cytotoxicity against human MDA-MB-435 cells; format: functional, cell-based; settings: for CC50: read-out: LC50 (the source's name)
HCT-116 [4] = test: Cytotoxicity against human HCT116 xenografted in SCID mouse at 25 mg/kg/day, iv administered as bolus dose from 3 days after tumor implantation for 5 days measured on day 11 relative to control; format: functional; method in brief: as §1
[5] = Toxicity in SCID mouse assessed as maximum tolerated dose; format: organism-based; settings: in vivo
HCT-116 [6] = test: Cytotoxicity against human HCT116 cells after 2 hrs by clonogenic assay; format: functional
Method in brief: (§2)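 Clonogenic dose-response on HCT-116 cells with exposures of 2, 24 and 168 h; the value is the concentration giving 90% cell kill at each exposure time.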

HCT-116 [7] = test: Cytotoxicity against human HCT116 cells; format: functional, cell-based
Method in brief: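 HCT-116 cells in liquid culture; IC50 from two determinations, reported as their median.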

HCT-116 [8] = test: Cytotoxicity against human HCT116 cells after 24 hrs by clonogenic assay; format: functional; method in brief: as §2
[9] = molecular target: Methionine aminopeptidase 1 (Homo sapiens, UniProt P53582); test: Inhibition of methionine aminopeptidase 1
[10] = molecular target: Methionine aminopeptidase 2 (Homo sapiens, UniProt P50579); test: Inhibition of methionine aminopeptidase 2
Mus musculus [11] = test: Toxicity in human HCT116 xenografted SCID mouse at 125 ug/mouse dosed as bolus dose after 23 days; format: organism-based; settings: in vivo, 552 h
Method in brief: (§3)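 Bolus injection into SCID mice bearing HCT-116 tumours at 125, 62 or 31 μg/mouse; tumour growth read as %T/C against controls at 23 days.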

HCT-116 [12] = test: Cytotoxicity against human HCT116 cells assessed as cell kill at >=3 ng/mL after 2 hrs by clonogenic assay; format: functional; method in brief: as §2
HCT-116 [13] = test: Anticancer activity against human HCT116 xenografted in SCID mouse at 31 ug/mouse dosed as bolus dose after 23 days relative to control; format: functional; method in brief: as §3
HCT-116 [14] = test: Cytotoxicity against human HCT116 cells assessed as cell kill at >=20 pg/mL after 168 hrs by clonogenic assay; format: functional; method in brief: as §2
HCT-116 [15] = test: Anticancer activity against human HCT116 xenografted in SCID mouse at 62 ug/mouse dosed as bolus dose after 23 days relative to control; format: functional; method in brief: as §3
HCT-116 [16] = test: Cytotoxicity against human HCT116 cells assessed as cell kill at >=2 ng/mL after 24 hrs by clonogenic assay; format: functional; method in brief: as §2
MCF7 = test: Growth inhibition of human MCF7 cells; format: functional
PC-3 = test: Cytotoxicity against human PC3 cells; format: functional, cell-based

Methionine aminopeptidase 2, sequence (P50579 whole entry): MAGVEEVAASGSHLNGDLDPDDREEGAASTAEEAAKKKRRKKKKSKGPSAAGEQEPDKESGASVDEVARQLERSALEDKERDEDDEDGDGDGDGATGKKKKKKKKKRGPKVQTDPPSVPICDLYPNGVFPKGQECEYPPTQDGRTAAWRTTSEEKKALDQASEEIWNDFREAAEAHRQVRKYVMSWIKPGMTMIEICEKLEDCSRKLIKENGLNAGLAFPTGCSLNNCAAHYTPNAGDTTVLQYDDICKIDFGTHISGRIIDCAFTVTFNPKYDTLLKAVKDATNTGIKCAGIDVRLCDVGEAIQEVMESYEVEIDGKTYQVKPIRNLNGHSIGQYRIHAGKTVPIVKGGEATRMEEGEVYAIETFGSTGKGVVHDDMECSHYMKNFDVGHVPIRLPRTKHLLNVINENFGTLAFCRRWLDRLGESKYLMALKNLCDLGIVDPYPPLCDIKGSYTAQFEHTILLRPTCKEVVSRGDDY

Compound: C=C1C[C@H](C)C[C@@H]2CC=C[C@@H](C/C=C\C(=O)O[C@H]([C@@H](O)/C=C/[C@@H]3CC(C)=CCO3)C[C@@H]3O[C@H]3[C@@H](O)C1)O2 [FIJIANOLIDE B]
- pIC50 (KB): 7.54
- Activity (Mus musculus [1]): Non-toxic
- Activity (Mus musculus [2]): Non-toxic
- T/C (HCT-116 [3]): 80%
- pIC50 (MDA-MB-435): 8.70
- CC50 (MDA-MB-435): 7 nM
- T/C (HCT-116 [4]): 11%

Compound: C=CC/C=C\Cc1csc(C(C)(C)[C@H](O)C/C=C\C(=C)CCNC(=O)OC)n1 [MYCOTHIAZOLE]
- MTD [5]: 3 mg/kg
- Activity (HCT-116 [6]): >10 µg/mL
- IC50 (HCT-116 [7]): 1.5 ng/mL (≈ 3.71 nM)
- Activity (HCT-116 [8]): >10 µg/mL

Compound: CO[C@@H]1[C@H](OC(=O)NC(=O)CCl)CC[C@]2(CO2)[C@H]1[C@@]1(C)O[C@@H]1CC=C(C)C [O-CHLOROACETYLCARBAMOYLFUMAGILLOL]
- IC50 [9]: Not Active

Compound: CCC(C)CCCCCCCCCCC(=O)O[C@H]1CC[C@H](NC(=O)[C@H](OC)[C@H](O)[C@@H](O)[C@H](O)/C=C/C(C)C)C(=O)N(C)C1 (some centres not stated) [BENGAMIDE O]
- pIC50 [10]: < 4.30

Compound: C=C(C)C[C@H](OC)[C@H](O)C(=O)N[C@@H](OC)C1C[C@@H](O)C(C)(C)[C@@H](C[C@H](O)[C@@H](C)[C@@H]2Cc3c(C)c(O)cc(O)c3C(=O)O2)O1 (some centres not stated) [IRCINIASTATIN]
- MTD [5]: 0.125 mg/kg
- Activity (Mus musculus [11]): Toxic
- Activity (HCT-116 [12]): 90%
- T/C (HCT-116 [13]): 86%
- Activity (HCT-116 [14]): 90%
- T/C (HCT-116 [15]): 75%
- Activity (HCT-116 [16]): 90%
- GI50 (MCF7): 5.2 nM
- pIC50 (PC-3): 9.00
- CC50 (MDA-MB-435): < 2.5 nM

- IC50 [9]: Not Active
- pIC50 [10]: 7.52
Compound: CO[C@@H]1[C@H](OC(=O)/C=C/C=C/C=C/C=C/C(=O)O)CC[C@]2(CO2)[C@H]1[C@@]1(C)O[C@@H]1CC=C(C)C [FUMAGILLIN]

Compound: CO[C@@H]1C(=O)CC[C@]2(CO2)[C@@]1(O)[C@@]1(C)O[C@@H]1CC=C(C)C [OVALICIN]
- IC50 [9]: Not Active

- pIC50 [10]: < 3.52
Compound: CC(C)(C)OC(=O)Nc1cccnc1C(=O)Nc1nccs1
